Laboratory results from ChEMBL document CHEMBL1154626, “Novel, potent, and selective quinoxaline-based 5-HT(3) receptor ligands. 1. Further structure-activity relationships and pharmacological characterization” (J Med Chem, 2009).

Legend:
[1] = molecular target: T1, 5-hydroxytryptamine receptor 3A (Cavia porcellus, UniProt O70212); test: Antagonist activity at 5HT3 receptor in spontaneously beating guinea pig right atrium assessed as inhibition of serotonin-induced maximum response by noncompetitive binding assay; assay type: tissue-based, Cardiac atrium; settings: read-out: IC50
T1 sequence (O70212 whole entry): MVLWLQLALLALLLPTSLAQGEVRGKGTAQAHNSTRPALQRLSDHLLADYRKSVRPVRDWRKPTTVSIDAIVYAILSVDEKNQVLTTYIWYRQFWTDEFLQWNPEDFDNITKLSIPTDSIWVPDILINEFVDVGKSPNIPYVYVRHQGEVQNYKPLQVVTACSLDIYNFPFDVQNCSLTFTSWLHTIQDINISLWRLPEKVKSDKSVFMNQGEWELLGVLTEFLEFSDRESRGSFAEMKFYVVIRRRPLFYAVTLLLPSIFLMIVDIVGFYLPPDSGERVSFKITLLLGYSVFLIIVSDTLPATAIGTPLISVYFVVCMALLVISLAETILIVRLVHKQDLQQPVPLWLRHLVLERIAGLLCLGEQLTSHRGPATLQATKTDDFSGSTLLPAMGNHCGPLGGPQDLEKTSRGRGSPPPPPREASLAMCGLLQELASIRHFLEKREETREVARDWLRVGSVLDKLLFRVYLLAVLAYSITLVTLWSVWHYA
Procedure, shortened: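 Spontaneously beating guinea pig right atria, exposed 30 min to test compound at 10 μM, followed by cumulative 5-HT log concentration-response curves versus control. Mean ± SEM of five to seven observations.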

Rattus norvegicus = test: Plasma concentration in rat at 0.25 mg/kg, iv; assay type: ADME, organism-based; design: dose 0.25 mg/kg, route intravenous; settings: in vivo, BLD = below limit of detection
Procedure, shortened: (§1)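 Rats dosed iv at 0.25–1 mg/kg and sacrificed 30 min after injection. Mean ± SEM of three animals. Brain/plasma ratio assumes 1 g tissue equals 1 mL water.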

[2] = Ratio of drug level from brain to plasma in rat at 0.5 mg/kg, iv; assay type: ADME, organism-based; design: dose 0.5 mg/kg, route intravenous
Procedure, shortened: (§2)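 Rats given a single iv injection (0.25–1 mg/kg) and killed 30 min afterwards. Brain/plasma ratio calculated assuming 1 g tissue equals 1 mL water. Three animals per dose, mean ± SEM.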

[3] = molecular target: 5-hydroxytryptamine receptor 4 (Cavia porcellus, UniProt O70528); test: Displacement of [3H]GR-113808 from 5HT4 receptor in guinea pig striatum
[4] = molecular target: T2, 5-hydroxytryptamine receptor 1A (Rattus norvegicus, UniProt P19327); test: Displacement of [3H]8-OHDPAT from 5HT1A receptor in rat hippocampus; assay type: tissue-based
T2 sequence (P19327 whole entry): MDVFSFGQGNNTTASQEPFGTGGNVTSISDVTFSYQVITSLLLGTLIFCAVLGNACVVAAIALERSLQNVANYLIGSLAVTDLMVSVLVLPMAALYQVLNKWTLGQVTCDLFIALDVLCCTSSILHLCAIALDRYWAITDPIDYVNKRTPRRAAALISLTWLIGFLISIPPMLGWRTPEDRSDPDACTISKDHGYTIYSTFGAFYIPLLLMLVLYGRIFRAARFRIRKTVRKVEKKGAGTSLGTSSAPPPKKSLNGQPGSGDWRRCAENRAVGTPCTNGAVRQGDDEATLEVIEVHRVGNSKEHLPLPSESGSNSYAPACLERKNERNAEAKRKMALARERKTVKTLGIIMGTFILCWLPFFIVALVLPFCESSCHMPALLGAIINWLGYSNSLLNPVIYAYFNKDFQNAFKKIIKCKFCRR

[5] = molecular target: T3, Alpha-2A adrenergic receptor (Rattus norvegicus, UniProt P22909); test: Displacement of [3H]RX821002 from adrenergic alpha2 receptor in rat cortex
T3 sequence (P22909 whole entry): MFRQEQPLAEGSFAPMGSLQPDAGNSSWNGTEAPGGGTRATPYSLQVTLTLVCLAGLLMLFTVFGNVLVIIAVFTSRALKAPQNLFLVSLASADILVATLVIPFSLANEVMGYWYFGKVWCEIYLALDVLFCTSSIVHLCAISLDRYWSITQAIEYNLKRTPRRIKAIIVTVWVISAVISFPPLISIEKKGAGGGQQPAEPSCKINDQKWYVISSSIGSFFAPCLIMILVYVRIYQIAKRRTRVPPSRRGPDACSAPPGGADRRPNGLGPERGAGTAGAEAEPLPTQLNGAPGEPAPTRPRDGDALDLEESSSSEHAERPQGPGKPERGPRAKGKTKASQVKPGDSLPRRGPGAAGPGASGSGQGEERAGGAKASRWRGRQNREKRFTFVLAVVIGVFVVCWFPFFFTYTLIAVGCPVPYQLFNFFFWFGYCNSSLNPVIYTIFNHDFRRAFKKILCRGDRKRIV

Brain [6] = test: Drug level in rat brain at 0.5 mg/kg, iv; assay type: ADME, organism-based; design: dose 0.5 mg/kg, route intravenous; settings: in vivo, read-out: Drug uptake; procedure, shortened: as §1
Brain [7] = test: Drug level in rat brain at 1 mg/kg, iv; assay type: ADME, organism-based; design: dose 1 mg/kg, route intravenous; settings: read-out: Drug uptake, in vivo; procedure, shortened: as §1
[8] = molecular target: T4, 5-hydroxytryptamine receptor 3A (Rattus norvegicus, UniProt P35563); test: Displacement of [3H]LY278584 from 5HT3 receptor in rat cortical homogenate; settings: read-out: Ki
T4 sequence (P35563 whole entry): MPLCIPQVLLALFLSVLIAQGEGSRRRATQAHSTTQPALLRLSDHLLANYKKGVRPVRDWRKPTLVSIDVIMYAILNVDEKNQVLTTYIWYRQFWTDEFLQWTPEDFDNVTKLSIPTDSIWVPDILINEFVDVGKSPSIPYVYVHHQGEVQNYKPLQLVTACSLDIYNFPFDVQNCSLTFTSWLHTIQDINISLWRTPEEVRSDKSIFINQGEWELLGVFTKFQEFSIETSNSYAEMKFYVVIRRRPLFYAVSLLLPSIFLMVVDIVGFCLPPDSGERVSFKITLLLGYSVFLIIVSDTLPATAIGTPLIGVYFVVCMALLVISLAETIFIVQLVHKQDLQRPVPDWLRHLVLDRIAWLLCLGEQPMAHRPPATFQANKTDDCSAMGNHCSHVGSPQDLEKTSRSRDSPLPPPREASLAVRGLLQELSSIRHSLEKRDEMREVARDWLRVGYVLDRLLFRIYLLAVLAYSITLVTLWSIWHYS
Procedure, shortened: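 Rat cortical homogenate, competition against [3H]LY278584 binding. Ki is the concentration giving half-maximal inhibition of binding, as the mean ± S.E.M. of three determinations.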

D(2) dopamine receptor = D(2) dopamine receptor (Rattus norvegicus, UniProt P61169); test: Displacement of [3H]spiperone from dopamine D2 receptor in rat striatum
D(1A) dopamine receptor = D(1A) dopamine receptor (Rattus norvegicus, UniProt P18901); test: Displacement of [3H]SCH-23390 from dopamine D1 receptor in rat striatum
[9] = Ratio of drug level from brain to plasma in rat at 1 mg/kg, iv; assay type: ADME, organism-based; design: dose 1 mg/kg, route intravenous; procedure, shortened: as §2
[10] = molecular target: 5-hydroxytryptamine receptor 2A (Rattus norvegicus, UniProt P14842); test: Displacement of [3H]ketanserin from 5HT2A receptor in rat cortex
[11] = molecular target: T1, 5-hydroxytryptamine receptor 3A; test: Intrinsic activity at 5HT3 receptor in spontaneously beating guinea pig right atrium assessed as positive chronotropic potency relative to serotonin

Chain of D(1A) dopamine receptor (P18901 whole entry): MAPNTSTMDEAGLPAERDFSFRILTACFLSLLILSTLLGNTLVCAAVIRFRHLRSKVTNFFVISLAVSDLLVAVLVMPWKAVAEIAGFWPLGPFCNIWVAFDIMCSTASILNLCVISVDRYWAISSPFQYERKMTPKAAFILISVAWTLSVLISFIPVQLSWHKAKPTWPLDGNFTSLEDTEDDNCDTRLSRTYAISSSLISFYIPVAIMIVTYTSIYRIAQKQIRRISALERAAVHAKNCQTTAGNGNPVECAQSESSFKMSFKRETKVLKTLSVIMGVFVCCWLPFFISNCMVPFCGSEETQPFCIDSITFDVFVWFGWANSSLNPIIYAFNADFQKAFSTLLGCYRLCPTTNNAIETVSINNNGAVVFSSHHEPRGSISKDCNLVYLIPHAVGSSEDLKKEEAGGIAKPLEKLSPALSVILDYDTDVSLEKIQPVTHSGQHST
Chain of 5-hydroxytryptamine receptor 2A (P14842 whole entry): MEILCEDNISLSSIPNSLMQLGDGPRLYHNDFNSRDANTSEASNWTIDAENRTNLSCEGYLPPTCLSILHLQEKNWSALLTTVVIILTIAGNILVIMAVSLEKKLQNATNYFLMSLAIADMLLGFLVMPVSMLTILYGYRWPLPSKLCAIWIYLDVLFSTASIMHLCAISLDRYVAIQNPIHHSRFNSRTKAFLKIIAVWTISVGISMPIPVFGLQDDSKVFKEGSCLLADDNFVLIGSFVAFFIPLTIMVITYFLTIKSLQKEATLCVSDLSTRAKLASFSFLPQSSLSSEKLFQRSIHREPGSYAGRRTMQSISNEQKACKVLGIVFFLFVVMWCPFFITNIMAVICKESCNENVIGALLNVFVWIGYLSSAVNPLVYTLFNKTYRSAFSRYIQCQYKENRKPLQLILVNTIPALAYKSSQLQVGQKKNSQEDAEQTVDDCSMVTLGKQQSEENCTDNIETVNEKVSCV
Chain of D(2) dopamine receptor (P61169 whole entry): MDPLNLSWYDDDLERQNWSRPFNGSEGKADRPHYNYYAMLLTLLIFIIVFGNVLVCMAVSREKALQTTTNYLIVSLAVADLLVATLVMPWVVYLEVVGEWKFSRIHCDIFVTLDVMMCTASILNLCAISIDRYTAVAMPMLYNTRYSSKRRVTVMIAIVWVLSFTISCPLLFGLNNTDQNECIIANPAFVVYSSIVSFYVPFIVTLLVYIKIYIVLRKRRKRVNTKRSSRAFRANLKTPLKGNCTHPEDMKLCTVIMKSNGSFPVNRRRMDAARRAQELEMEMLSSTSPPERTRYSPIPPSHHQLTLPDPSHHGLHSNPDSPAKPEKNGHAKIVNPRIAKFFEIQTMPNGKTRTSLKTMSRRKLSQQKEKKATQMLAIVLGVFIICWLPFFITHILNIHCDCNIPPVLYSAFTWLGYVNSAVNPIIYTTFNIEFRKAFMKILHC
Chain of 5-hydroxytryptamine receptor 4 (O70528 whole entry): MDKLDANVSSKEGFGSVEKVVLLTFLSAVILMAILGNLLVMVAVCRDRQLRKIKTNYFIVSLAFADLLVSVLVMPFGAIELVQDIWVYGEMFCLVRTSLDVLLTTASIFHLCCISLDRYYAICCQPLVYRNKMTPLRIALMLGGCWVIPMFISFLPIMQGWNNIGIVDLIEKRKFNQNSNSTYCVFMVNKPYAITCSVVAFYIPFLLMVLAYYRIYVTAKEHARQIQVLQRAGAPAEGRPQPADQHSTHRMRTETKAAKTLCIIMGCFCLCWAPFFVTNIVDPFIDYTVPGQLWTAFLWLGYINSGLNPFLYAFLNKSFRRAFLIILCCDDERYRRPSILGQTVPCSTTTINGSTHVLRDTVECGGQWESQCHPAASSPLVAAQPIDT

IC50 [1] [µM] | Cp (Rattus norvegicus) | Kp [2] | Ki [3] [µM] | Ki [4] [µM] | Ki [5] [µM] | concentration (Brain [6]) [µM] | concentration (Brain [7]) [µM] | Ki [8] [µM] | Ki (D(2) dopamine receptor) [µM] | Ki (D(1A) dopamine receptor) [µM] | Kp [9] | Ki [10] [µM] | EC50 [11] [µM] | SMILES
0.27 | BLD | 1.3 | > 10 | > 10 | > 10 | 0.09 | 0.21 | 0.00068 | > 10 | > 10 | 1 | > 10 | – | Fc1ccc2c(c1)nc(N1CCN(Cc3cnc[nH]3)CC1)c1cccn12
– | – | – | – | – | – | – | – | 0.0024 | – | – | – | – | 0.34 | CN1CCN(c2nc3ncccc3n3cccc23)CC1
